# Measured values published in ChEMBL document CHEMBL2384922, “Synthesis and evaluation of carbamoylmethylene linked prodrugs of BMS-582949, a clinical p38α inhibitor” (Bioorg Med Chem Lett, 2013).
# Tests used:
# [1] = Half life of the compound at pH 7.4 at 37 degC by solution stability test; format: physicochemical; conditions: buffer
# How it was run: (§1)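 Chemical stability in aqueous solution at 37 °C, at pH 1.0 or pH 7.4. Half-life determined for each condition, in hours.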
# [2] = Half life of the compound at pH 1 at 37 degC by solution stability test; format: physicochemical; conditions: buffer; how it was run: as §1
# [3] = AUC (0 to 24 hrs) in rat at 100 mg/kg, po administered in 0.75% methocel vehicle as suspension; format: ADME, organism-based; parameters: time < 24 hr, dose 100 mg/kg, route oral; conditions: plasma
# How it was run: (§2)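 Oral dosing to rats as a methocel suspension. Prodrug given at 142 mpk (equivalent to 100 mpk of parent); parent given at 100 mpk. Parent drug measured in plasma over 24 h, giving Cmax, Tmax and AUC0–24h. The prodrug itself was also monitored in plasma.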
# [4] = Cmax in rat at 100 mg/kg, po administered in 0.75% methocel vehicle as suspension; format: ADME, organism-based; parameters: dose 100 mg/kg, route oral; conditions: in vivo; how it was run: as §2
# [5] = Tmax in rat at 100 mg/kg, po administered in 0.75% methocel vehicle as suspension; format: ADME, organism-based; parameters: dose 100 mg/kg, route oral; conditions: in vivo; how it was run: as §2
# [6] = Cmax in rat at 10 mg/kg, po administered with 1:1 PEG 300/water as vehicle; format: ADME, organism-based; parameters: dose 10 mg/kg, route oral; conditions: in vivo
# How it was run: (§3)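 Oral dosing to rats as a solution in 1:1 PEG 300/water. Prodrug given at 14.2 mpk (equivalent to 10 mpk of parent); parent given at 10 mpk. Plasma levels of the parent drug measured over 24 h, giving Cmax, Tmax and AUC0–24h. The prodrug itself was also monitored in plasma.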
# [7] = AUC (0 to 24 hrs) in rat at 10 mg/kg, po administered with 1:1 PEG 300/water as vehicle; format: ADME, organism-based; parameters: time < 24 hr, dose 10 mg/kg, route oral; conditions: plasma; how it was run: as §3
# [8] = Tmax in rat at 10 mg/kg, po administered with 1:1 PEG 300/water as vehicle; format: ADME, organism-based; parameters: dose 10 mg/kg, route oral; conditions: in vivo; how it was run: as §3
# [9] = Half life of the compound at pH 7.5 at 25 degC by solution stability test; format: physicochemical; conditions: buffer
# Rattus norvegicus [10] = assay: AUC (0 to 24 hrs) in rat assessed as parent compound BMS-582949 at 142 mg/kg, po administered in 0.75% methocel vehicle as suspension; format: ADME, organism-based, Plasma; parameters: time < 24 hr, dose 142 mg/kg, route oral; conditions: in vivo; how it was run: as §2
# Rattus norvegicus [11] = assay: Cmax in rat assessed as parent compound BMS-582949 at 142 mg/kg, po administered in 0.75% methocel vehicle as suspension; format: ADME, organism-based; parameters: dose 142 mg/kg, route oral; conditions: in vivo; how it was run: as §2
# Rattus norvegicus [12] = assay: Tmax in rat assessed as parent compound BMS-582949 at 142 mg/kg, po administered in 0.75% methocel vehicle as suspension; format: ADME, organism-based; parameters: dose 142 mg/kg, route oral; conditions: in vivo; how it was run: as §2
# Rattus norvegicus [13] = assay: AUC (0 to 24 hrs) in rat assessed as parent compound BMS-582949 at 14.2 mg/kg, po administered in 1:1 PEG 300/water as vehicle; format: ADME, organism-based, Plasma; parameters: time < 24 hr, dose 14.2 mg/kg, route oral; conditions: in vivo; how it was run: as §3
# Rattus norvegicus [14] = assay: Tmax in rat assessed as parent compound BMS-582949 at 14.2 mg/kg, po administered in 1:1 PEG 300/water as vehicle; format: ADME, organism-based; parameters: dose 14.2 mg/kg, route oral; conditions: in vivo; how it was run: as §3
# Rattus norvegicus [15] = assay: Cmax in rat assessed as parent compound BMS-582949 at 14.2 mg/kg, po administered in 1:1 PEG 300/water as vehicle; format: ADME, organism-based; parameters: dose 14.2 mg/kg, route oral; conditions: in vivo; how it was run: as §3
# [16] = Aqueous solubility of the compound at pH 3.1; format: physicochemical
# [17] = Aqueous solubility of the compound at pH 4.6; format: physicochemical
# [18] = Aqueous solubility of the compound at pH 6.5; format: physicochemical
# [19] = Aqueous solubility of the compound at pH 1; format: physicochemical
smiles,measurement,setting,value
CCCN(C(=O)OCOC(=O)[C@H](C)N)C(=O)c1cn2ncnc(Nc3cc(C(=O)NC4CC4)ccc3C)c2c1C.Cl.Cl,half-life,[1],< 0.25 h
same,half-life,[2],3.2 h
CCCN(C(=O)OCOP(=O)(O)O)C(=O)c1cn2ncnc(Nc3cc(C(=O)NC4CC4)ccc3C)c2c1C,half-life,[1],< 0.25 h
same,half-life,[2],26.8 h
CCCNC(=O)c1cn2ncnc(Nc3cc(C(=O)N(C(=O)OCOC(=O)[C@H](C)N)C4CC4)ccc3C)c2c1C.Cl,half-life,[1],< 0.25 h
same,half-life,[2],3 h
CCCNC(=O)c1cn2ncnc(Nc3cc(C(=O)NC4CC4)ccc3C)c2c1C [BMS-582949],AUC(0-t) at 24 h,[3],5.6 µM·h
same,Cmax,[4],0.8 µM
same,Tmax,[5],1.7 h
same,Cmax,[6],6.5 µM
same,AUC(0-t) at 24 h,[7],53.3 µM·h
same,Tmax,[8],1 h
CCCNC(=O)c1cn2ncnc(N(C(=O)OCOC(=O)[C@H](C)N)c3cc(C(=O)NC4CC4)ccc3C)c2c1C.Cl.Cl,half-life,[1],< 0.25 h
same,half-life,[2],3.2 h
O=C(OCOP(=O)(O)O)OC1Cc2ccccc2C1,half-life,[9],0.967 h
CCCN(C(=O)OCOC(=O)/C=C/C(=O)O)C(=O)c1cn2ncnc(Nc3cc(C(=O)NC4CC4)ccc3C)c2c1C,AUC,Rattus norvegicus [10],213.9 µM·h
same,Cmax,Rattus norvegicus [11],21.1 µM
same,Tmax,Rattus norvegicus [12],6 h
same,AUC,Rattus norvegicus [13],52 µM·h
same,Tmax,Rattus norvegicus [14],4 h
same,Cmax,Rattus norvegicus [15],4.6 µM
same,solubility,[16],105 µg/mL
same,solubility,[17],367 µg/mL
same,solubility,[18],883 µg/mL
same,half-life,[1],38.5 h
same,solubility,[19],1180 µg/mL
same,half-life,[2],79.4 h
CCCNC(=O)c1cn2ncnc(N(C(=O)OCOC(=O)/C=C/C(=O)O)c3cc(C(=O)NC4CC4)ccc3C)c2c1C,solubility,[18],1150 µg/mL
same,half-life,[1],14.6 h
same,solubility,[19],8 µg/mL
same,half-life,[2],129 h
CCCNC(=O)c1cn2ncnc(Nc3cc(C(=O)N(C(=O)OCOP(=O)(O)O)C4CC4)ccc3C)c2c1C,half-life,[1],< 0.25 h
same,half-life,[2],20.5 h
CCCNC(=O)c1cn2ncnc(Nc3cc(C(=O)N(C(=O)OCOC(=O)/C=C/C(=O)O)C4CC4)ccc3C)c2c1C,solubility,[18],1570 µg/mL
same,half-life,[1],21.8 h
same,solubility,[19],166 µg/mL
same,half-life,[2],34.5 h
CCCNC(=O)c1cn2ncnc(N(C(=O)OCOP(=O)(O)O)c3cc(C(=O)NC4CC4)ccc3C)c2c1C,half-life,[1],< 0.25 h
same,half-life,[2],8.5 h
COc1ccc(CCNC(=O)OCOP(=O)(O)O)cc1OC,half-life,[9],1150 h
